Assay results as given in ChEMBL document CHEMBL1125493, “HIV-1 neutralization and tumor cell proliferation inhibition in vitro by simplified analogues of pyrido[4,3,2-mn]thiazolo[5,4-b]acridine marine alkaloids” (J Med Chem, 1992).
Each block holds one compound with its values, some of them ahead of it.

Experiments:
[1] = Calu3 lung tumor cell proliferation inhibition by the compound in vitro at a concentration of 0.015 uM.; type: functional, Homo sapiens
In short: (§1)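 Tumor cells grown in RPMI-1640 in 1% agar with 5% fetal bovine serum, exposed to the specified concentrations for 1 week. Viability was assessed against a control given distilled water in place of drug. 5-Fluorouracil served as the positive cytotoxic standard. Results are reported as concentration-dependent cell survival.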

[2] = Calu3 lung tumor cell proliferation inhibition by the compound in vitro at a concentration of 0.15 uM.; type: functional, Homo sapiens; in short: as §1
[3] = Calu3 lung tumor cell proliferation inhibition by the compound in vitro at a concentration of 1.5 uM.; type: functional, Homo sapiens; in short: as §1
COLO 320DM [4] = test: COLO 320DM colon tumor cell proliferation inhibition by the compound in vitro at a concentration of 1.5 uM.; type: functional, Homo sapiens; in short: as §1
COLO 320DM [5] = test: COLO 320DM colon tumor cell proliferation inhibition by the compound in vitro at a concentration of 0.015 uM.; type: functional, Homo sapiens; in short: as §1
COLO 320DM [6] = test: COLO 320DM colon tumor cell proliferation inhibition by the compound in vitro at a concentration of 0.15 uM.; type: functional, Homo sapiens; in short: as §1
[7] = system: Human immunodeficiency virus 1; test: Inhibitory effect against HIV-1 in human peripheral blood monocyte cells(PBMC) (EC50-22.6 ug/mL); type: functional, organism-based
[8] = system: Human immunodeficiency virus 1; test: Inhibitory effect against HIV-1 induced cytopathic effects(HIV-1 neutralization) in MT-4 lymphocytes at a concentration of 10 ug/mL (0.0375 uM/mL).; type: functional
In short: (§2)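 HIV-1 Molt IIIB (~2 × 10^4 TCID50 in 100 μL) preincubated 1 h at 37 °C with a single compound dose, then added to MT-4 cells (5 × 10^5 cells/well, 1 mL). Cultured at 37 °C, 5% CO2. Viable cells counted by trypan blue exclusion on days 4 and 7. Triplicates; % viable cells. Controls: infected cells (positive), uninfected cells (negative).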

MT4 [9] = test: Cytotoxic effect in cultured MT-4 lymphocytes at a concentration of 100 ug/mL (0.3750 uM/mL).; type: functional, Homo sapiens
In short: (§3)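 MT-4 cells at 5 × 10^4 cells/well, 1 mL total, cultured with compound diluted in RPMI 1640 with 10% FBS, 10 mM HEPES, penicillin/streptomycin and 2 mM glutamine, at 37 °C under 5% CO2. Viability was scored by trypan blue exclusion on days 4 and 7, in triplicate, as % viable cells.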

MCF7 [10] = test: […] breast tumor cell proliferation inhibition by the compound in vitro at a concentration of 0.015 uM.; type: functional, Homo sapiens
In short: (§4)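 Breast tumor cells treated with specified compound concentrations in RPMI-1640 in 1% agar with 5% FBS for 1 week. Viability compared with a control given distilled water in place of drug; 5-fluorouracil as standard cytotoxic drug. Reported as concentration-dependent cell survival.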

MCF7 [11] = test: […] breast tumor cell proliferation inhibition by the compound in vitro at a concentration of 0.15 uM.; type: functional, Homo sapiens; in short: as §4
MCF7 [12] = test: […] breast tumor cell proliferation inhibition by the compound in vitro at a concentration of 1.5 uM.; type: functional, Homo sapiens; in short: as §4
MT4 [13] = test: Cytotoxic effect in cultured MT-4 lymphocytes at a concentration of 2 ug/mL (0.0076 uM/mL).; type: functional, Homo sapiens; in short: as §3
MT4 [14] = test: Cytotoxic effect in cultured MT-4 lymphocytes at a concentration of 10 ug/mL (0.0375 uM/mL).; type: functional, Homo sapiens; in short: as §3
[15] = system: Human immunodeficiency virus 1; test: Inhibitory effect against HIV-1 in human peripheral blood monocyte cells(PBMC) (EC50 ->7.44 ug/mL); type: functional, organism-based
[16] = system: Human immunodeficiency virus 1; test: Inhibitory effect against HIV-1 induced cytopathic effects(HIV-1 neutralization) in MT-4 lymphocytes at a concentration of 100 ug/mL (0.3500 uM/mL).; type: functional; in short: as §2
MT4 [17] = test: Cytotoxic effect in cultured MT-4 lymphocytes at a concentration of 100 ug/mL (0.3500 uM/mL).; type: functional, Homo sapiens; in short: as §3
MT4 [18] = test: Cytotoxic effect in cultured MT-4 lymphocytes at a concentration of 10 ug/mL (0.0350 uM/mL).; type: functional, Homo sapiens; in short: as §3
MT4 [19] = test: Cytotoxic effect in cultured MT-4 lymphocytes at a concentration of 2 ug/mL (0.0070 uM/mL).; type: functional, Homo sapiens; in short: as §3

EC50 [7]: 84.6 µM
Compound: Cc1nc2cc3nc4ccccc4c(O)c3cc2s1.Cl
Viability [1]: 98% | Viability [2]: 36% | Viability [3]: 0% | Viability (COLO 320DM [4]): 0% | Viability (COLO 320DM [5]): 117% | Viability (COLO 320DM [6]): 49% | Viability [8]: 19.4% | Viability (MT4 [9]): 74.3% | Viability (MCF7 [10]): 91% | Viability (MCF7 [11]): 38% | Viability (MCF7 [12]): 0% | Viability (MT4 [13]): 91.9% | Viability (MT4 [14]): 87.2%

EC50 [15]: 26 µM
Compound: Cc1nc2cc(Nc3ccccc3C(=O)[O-])ccc2s1.[Na+]
Viability [16]: 18.2% | Viability (MT4 [17]): 93.3% | Viability (MT4 [18]): 92.6% | Viability (MT4 [19]): 87.5%
